High-throughput results deposited in PubChem by several laboratories.
In the library only some 3% were active in any assay of this set; here they are far more common.
T cruzi inh: T. cruzi replication inhibition; 300,000 compounds, 1.4% hits; inhibition, % (test concentration not listed); T. cruzi beta-gal in NIH3T3, luminescence, 90 h;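 active means mean inhibition across valid replicates above about 55%, limit read from the data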;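 further: signal also drops with host cell toxicity which is not excluded here; 0% = plate median of DMSO wells and 100% = zero luminescence signal; higher percent means less beta-gal luminescence so fewer parasites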
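Incubation – ≥90 h infection period, 3 h prior cell attachment · System – NIH/3T3 fibroblasts plus reporter T. cruzi · Doses – compound pinned at 50 nL/well, DMSO · Read-out basis – percent inhibition of parasite-derived β-gal signal · Signal – luminescent β-galactosidase signal after 60 min lysis · Also added – 5000 T. cruzi trypomastigotes/well · Medium – Low-serum DMEM with 2% FBS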
V-ATPase pH: alters yeast V-ATPase proton transport. response, % at 10 µM. S. cerevisiae, pHLuorin cytosolic pH fluorescence. 350,000 compounds, 0.37% hits. AID 504577; in the data active means response mostly above about 7.3%, no sharp cut-off; inactive means mostly below about 5.4%; further: actives read high
HIF act: HIF pathway transcriptional activation. U2OS HRE-luciferase reporter, luminescence; normalized: DMSO 0%, desferrioxamine 100%. activation, % at 7.5 µM (by protocol). 300,000 compounds, 0.32% hits. AID 1910;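 active means mean activation of at least 10% of the iron chelator positive control signal, with at least half of replicates also reaching 10%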
AI-2 QS mod: Vibrio harveyi AI-2 quorum sensing modulation; Vibrio harveyi JMH597 AI-2 luminescence/OD600 ratio, 9 h; active compounds read low; strain lacks LuxN and CqsS sensors; 0 = neutral-control median; activity change, % at 7.5 µM; 300,000 compounds, 0.4% hits; in the data active means activity change below about -75%, passing the limit was not always enough;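 further: luminescence divided by OD600 gain over 9 h not by final OD600 alone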
CR mimetic SO: yeast age-related superoxide inhibition as caloric restriction mimetic. S. cerevisiae aged cells, superoxide DHE fluorescence; active compounds read low. superoxide response (% of plate mean), % at 10 µM. 330,000 compounds, 0.18% hits. AID 2690;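 active means superoxide response under a set limit, about three screen SD below normal, cut at about 65% in these data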;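 further: yeast aged for seven days with compound at 30 °C before DHE staining; 100% = average MFI of all compound-treated wells on the plate with controls excluded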
NRP1-CendR mod: NRP-1/CendR interaction modulation | 360,000 compounds, 0.85% hits | O14786 | FAM-RPARPAR peptide binding to NRP-1, fluorescence polarization | inhibition, % at 25 µM;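 active means inhibition or corrected inhibition above about 18%, plus a signal ratio from 0.5 to 1.5, limit read from the data, passing the limit was not always enough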
Target sequence (O14786 whole entry, looked up): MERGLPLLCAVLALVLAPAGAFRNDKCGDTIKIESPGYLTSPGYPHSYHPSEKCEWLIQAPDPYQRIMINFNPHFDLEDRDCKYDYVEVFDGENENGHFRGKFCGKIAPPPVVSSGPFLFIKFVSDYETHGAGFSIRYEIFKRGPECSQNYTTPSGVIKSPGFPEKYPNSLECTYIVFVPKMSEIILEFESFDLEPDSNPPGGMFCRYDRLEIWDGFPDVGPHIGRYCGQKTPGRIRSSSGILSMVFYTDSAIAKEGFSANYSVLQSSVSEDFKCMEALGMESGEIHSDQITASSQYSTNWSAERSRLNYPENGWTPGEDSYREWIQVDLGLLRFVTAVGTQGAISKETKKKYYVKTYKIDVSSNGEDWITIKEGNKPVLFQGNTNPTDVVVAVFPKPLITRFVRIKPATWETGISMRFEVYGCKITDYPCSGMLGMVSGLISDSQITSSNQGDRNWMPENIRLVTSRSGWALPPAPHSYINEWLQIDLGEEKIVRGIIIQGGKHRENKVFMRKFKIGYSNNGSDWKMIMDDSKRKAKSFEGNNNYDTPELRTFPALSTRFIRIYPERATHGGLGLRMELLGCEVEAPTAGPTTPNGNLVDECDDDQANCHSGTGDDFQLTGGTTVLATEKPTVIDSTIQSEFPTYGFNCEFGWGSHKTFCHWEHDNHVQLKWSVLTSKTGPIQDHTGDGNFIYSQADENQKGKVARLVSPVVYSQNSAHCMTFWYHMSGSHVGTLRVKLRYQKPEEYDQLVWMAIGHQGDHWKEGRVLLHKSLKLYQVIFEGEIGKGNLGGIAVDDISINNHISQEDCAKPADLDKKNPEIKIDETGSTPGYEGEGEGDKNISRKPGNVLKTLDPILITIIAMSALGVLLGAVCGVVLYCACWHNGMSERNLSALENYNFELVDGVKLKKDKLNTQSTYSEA
* marks the source's active call; other numbers are inactive results.

What do the screens show for `COc1cccc(NC(=O)CSc2nc3c(oc4ccccc43)c(=O)[nH]2)c1`?
T cruzi inh: -14; V-ATPase pH: 8; HIF act: 0; AI-2 QS mod: 3; CR mimetic SO: 104; NRP1-CendR mod: 1

What do the screens show for `Fc1ccc(NC(=S)SCc2ccc3c(c2)OCO3)cc1F`?
V-ATPase pH: -4; NRP1-CendR mod: -4

What do the screens show for `CCCCc1nnc(NC(=O)CN2C(=O)c3ccccc3C2=O)s1`?
T cruzi inh: -7; V-ATPase pH: 1; HIF act: 0; AI-2 QS mod: -86*; CR mimetic SO: 77; NRP1-CendR mod: 8

Results for CC1(C)OC2CC(=O)OCC23C1CC(=O)C1(C)C3CCC2(C)C(c3ccoc3)OC(=O)C3OC321 (stereo unspecified) ?
NRP1-CendR mod: 7

What do the screens show for `NC(=O)COC(=O)CSc1ccc2ccccc2c1`?
T cruzi inh: -17; V-ATPase pH: 7; HIF act: 0; AI-2 QS mod: 50; CR mimetic SO: 112; NRP1-CendR mod: 12

How did Nc1c(C(=O)NC23CC4CC(CC(C4)C2)C3)sc2nc3c(c(C(F)(F)F)c12)CCC3 do in these assays?
T cruzi inh: 26; V-ATPase pH: 0; HIF act: 0; AI-2 QS mod: 18; CR mimetic SO: 97; NRP1-CendR mod: -11

How did CCOc1ccc(N/C(SC)=C(/C#N)C(N)=O)cc1 do in these assays?
T cruzi inh: 23; V-ATPase pH: 0; HIF act: 0; AI-2 QS mod: 14; CR mimetic SO: 115; NRP1-CendR mod: -1

How did COc1cccc(-c2cc(C(=O)N3CCN(C(c4ccccc4)c4ccccc4)CC3)no2)c1 do in these assays?
T cruzi inh: 68*; V-ATPase pH: -1; HIF act: 0; AI-2 QS mod: 31; CR mimetic SO: 119; NRP1-CendR mod: -7

How did CN1CCN(c2nc(-c3ccccc3)nc(-c3ccc(F)cc3)c2C#N)CC1 do in these assays?
T cruzi inh: 55*; V-ATPase pH: 2; HIF act: 0; AI-2 QS mod: -2; CR mimetic SO: 109; NRP1-CendR mod: 8

What do the screens show for `COc1ccc(S(=O)(=O)N2CCCCC2)cc1NC(=O)CNc1ccccc1N1CCCC1=O`?
V-ATPase pH: 0; CR mimetic SO: 99; NRP1-CendR mod: 0

How did COCCNS(=O)(=O)c1cc(OC)c(Cl)cc1Cl do in these assays?
T cruzi inh: -9; HIF act: 1; AI-2 QS mod: 16

How did Cc1ccc(S(=O)(=O)c2nnn3c2nc(N2CCC(C(N)=O)CC2)c2ccccc23)cc1 do in these assays?
T cruzi inh: -3; V-ATPase pH: -1; HIF act: 0; AI-2 QS mod: 36; CR mimetic SO: 112; NRP1-CendR mod: -11

How did COCCn1c(=S)[nH]c2cc(C(=O)N3CCc4ccccc43)ccc2c1=O do in these assays?
T cruzi inh: -16; V-ATPase pH: -2; HIF act: -1; AI-2 QS mod: -78*; CR mimetic SO: 100; NRP1-CendR mod: -2

How did COc1cccc(NC(=O)C(NCCc2ccc(S(N)(=O)=O)cc2)c2ccccc2)c1 (stereo unspecified) do in these assays?
T cruzi inh: 9; V-ATPase pH: 1; HIF act: 0; CR mimetic SO: 124; NRP1-CendR mod: 14

Results for Cc1cccn2c(=O)c(C(=O)NC3CCCCC3)c(O)nc12 ?
T cruzi inh: -1; V-ATPase pH: -2; HIF act: 0; AI-2 QS mod: 17; CR mimetic SO: 86; NRP1-CendR mod: -2

How did COc1ccc(CC2(CO)CCN(Cc3nc(C(C)C)cs3)CC2)cc1 do in these assays?
T cruzi inh: 68*; V-ATPase pH: -3; HIF act: 0; AI-2 QS mod: 22; CR mimetic SO: 96; NRP1-CendR mod: -1

Results for CSc1ncccc1C(=O)OCC(=O)NC1CCCCC1 ?
V-ATPase pH: -1; CR mimetic SO: 100; NRP1-CendR mod: 23*

Results for COc1ccc(N2CC(C(=O)NCc3ccccc3)CC2=O)cc1 (stereo unspecified) ?
T cruzi inh: 1; V-ATPase pH: 1; HIF act: 0; AI-2 QS mod: 4; CR mimetic SO: 100; NRP1-CendR mod: 5

How did Cc1cc(=O)[nH]c(N/N=C/c2ccccn2)n1 do in these assays?
T cruzi inh: 35; V-ATPase pH: 0; HIF act: 40*; AI-2 QS mod: -16; CR mimetic SO: 105; NRP1-CendR mod: 1

How did O=S1(=O)NC(C2CC2c2ccccc2)CCO1 (stereo unspecified) do in these assays?
T cruzi inh: -2; V-ATPase pH: -4; HIF act: 0; AI-2 QS mod: 5; CR mimetic SO: 102; NRP1-CendR mod: 23*

How did O=C(NCCc1ccccc1)C1CCN(c2ncccn2)CC1 do in these assays?
T cruzi inh: 0; V-ATPase pH: 14*; HIF act: 1; AI-2 QS mod: 17; CR mimetic SO: 68; NRP1-CendR mod: 4

What do the screens show for `COc1ccc(CN2CCN(Cc3nc4ccccc4s3)CC2CCO)c(C)c1C` (stereo unspecified)?
T cruzi inh: 61*; V-ATPase pH: 1; HIF act: 0; AI-2 QS mod: 9; CR mimetic SO: 89; NRP1-CendR mod: 1

Results for CCOC(=O)c1c(CC(C)C)csc1/N=C/C1C(=O)CCCC1=O ?
T cruzi inh: 5; V-ATPase pH: 2; HIF act: 0; AI-2 QS mod: -17; CR mimetic SO: 92; NRP1-CendR mod: 1

What do the screens show for `COc1ccccc1-n1c(COc2ccccc2-c2ccccc2)nnc1SCC(=O)c1c(N)n(C)c(=O)n(C)c1=O`?
T cruzi inh: 30; V-ATPase pH: -5; HIF act: 1; AI-2 QS mod: 6; CR mimetic SO: 99; NRP1-CendR mod: 5

What do the screens show for `O=C(NCC(c1cccnc1)N1CCN(c2ccccc2)CC1)C1CCCCC1` (stereo unspecified)?
T cruzi inh: 56*; V-ATPase pH: 1; HIF act: 0; AI-2 QS mod: 13; CR mimetic SO: 95; NRP1-CendR mod: -1

How did Cc1ccc(NC(=O)N(Cc2ccco2)C(C)c2ccco2)cc1C (stereo unspecified) do in these assays?
T cruzi inh: 8; V-ATPase pH: 1; HIF act: 0; AI-2 QS mod: 11; CR mimetic SO: 77; NRP1-CendR mod: -2

What do the screens show for `Cc1ccc(NC(=O)C2(NC(=O)c3ccccn3)CCCCC2)cc1Br`?
T cruzi inh: 17; V-ATPase pH: 4; HIF act: 0; AI-2 QS mod: 26; CR mimetic SO: 99; NRP1-CendR mod: -12

How did O=C1CC(N2CCN(C3CC(=O)N(CCc4ccccc4)C3=O)CC2)C(=O)N1CCc1ccccc1 (stereo unspecified) do in these assays?
T cruzi inh: 4; V-ATPase pH: 1; HIF act: -37; AI-2 QS mod: 12; CR mimetic SO: 105; NRP1-CendR mod: 0
